≈ marks a conversion by molar mass, not a printed value. Calls of active or inactive are those of the source. No cut-off for these calls is given here.
Columns and labels:
Aspergillus niger [1] = experiment: Antifungal activity against Aspergillus niger NCIM 1196 by agar plate assay; format: functional
Procedure, shortened: (§1)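 In vitro MIC determined by standard agar plate method (cup plate format). Compounds were tested in dimethyl sulfoxide, with DMSO alone as solvent control. Miconazole and fluconazole served as reference standards.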

Aspergillus flavus [2] = experiment: Antifungal activity against Aspergillus flavus NCIM 539 by agar plate assay; format: functional; procedure, shortened: as §1
Candida albicans [3] = experiment: Antifungal activity against Candida albicans NCIM 3471 by agar plate assay; format: functional; procedure, shortened: as §1
Fusarium oxysporum = experiment: Antifungal activity against Fusarium oxysporum NCIM 1332 by agar plate assay; format: functional; procedure, shortened: as §1
Cryptococcus neoformans [4] = experiment: Antifungal activity against Cryptococcus neoformans NCIM 576 by agar plate assay; format: functional; procedure, shortened: as §1
Candida albicans [5] = experiment: Antifungal activity against Candida albicans NCIM 3471 at 200 ug/mL by agar plate assay; format: functional, organism-based
Cryptococcus neoformans [6] = experiment: Antifungal activity against Cryptococcus neoformans NCIM 576 at 200 ug/mL by agar plate assay; format: functional, organism-based
Aspergillus flavus [7] = experiment: Antifungal activity against Aspergillus flavus NCIM 539 at 200 ug/mL by agar plate assay; format: functional, organism-based
Aspergillus niger [8] = experiment: Antifungal activity against Aspergillus niger NCIM 1196 at 200 ug/mL by agar plate assay; format: functional, organism-based

SMILES	MIC (Aspergillus niger [1]) [µg/mL]	MIC (Aspergillus flavus [2]) [µg/mL]	MIC (Candida albicans [3]) [µg/mL]	MIC (Fusarium oxysporum) [µg/mL]	MIC (Cryptococcus neoformans [4]) [µg/mL]	Activity (Candida albicans [5])	Activity (Cryptococcus neoformans [6])	Activity (Aspergillus flavus [7])	Activity (Aspergillus niger [8])
O=C(c1ccc(Cl)cc1)N1CCC(n2cc(-c3noc(=O)[nH]3)nn2)CC1	25 (≈ 66.7 µM)	20 (≈ 53.4 µM)	40 (≈ 107 µM)	55 (≈ 147 µM)	40 (≈ 107 µM)				
CCC(=O)N1CCC(n2cc(-c3noc(=O)[nH]3)nn2)CC1	42 (≈ 144 µM)	42 (≈ 144 µM)	85 (≈ 291 µM)	90 (≈ 308 µM)	85 (≈ 291 µM)				
CN1CCC(n2cc(-c3noc(=O)[nH]3)nn2)CC1	12.5 (≈ 49.9 µM)	10 (≈ 40 µM)	20 (≈ 79.9 µM)	25 (≈ 99.9 µM)	60 (≈ 240 µM)				
CC(C)(C)OC(=O)N1CCC(n2cc(C#N)nn2)CC1	50 (≈ 180 µM)	55 (≈ 198 µM)		90 (≈ 325 µM)		inactive	inactive		
CC(C)(C)OC(=O)N1CCC(n2cc(/C(N)=N/O)nn2)CC1	20 (≈ 64.4 µM)	20 (≈ 64.4 µM)	35 (≈ 113 µM)	35 (≈ 113 µM)	40 (≈ 129 µM)				
Cc1ccc(S(=O)(=O)N2CCC(n3cc(-c4noc(=O)[nH]4)nn3)CC2)cc1	20 (≈ 51.2 µM)	25 (≈ 64 µM)	30 (≈ 76.8 µM)	33 (≈ 84.5 µM)	40 (≈ 102 µM)				
O=C(c1ccccc1)N1CCC(n2cc(-c3noc(=O)[nH]3)nn2)CC1	42 (≈ 123 µM)	42 (≈ 123 µM)	85 (≈ 250 µM)	88 (≈ 259 µM)	85 (≈ 250 µM)				
CCOC(=O)c1cn(C2CCN(C(=O)OC(C)(C)C)CC2)nn1	19 (≈ 58.6 µM)	22 (≈ 67.8 µM)	40 (≈ 123 µM)	44 (≈ 136 µM)	35 (≈ 108 µM)				
OC(Cn1cncn1)(Cn1cncn1)c1ccc(F)cc1F [FLUCONAZOLE]	10 (≈ 32.7 µM)	5 (≈ 16.3 µM)	5 (≈ 16.3 µM)	5 (≈ 16.3 µM)	5 (≈ 16.3 µM)				
CS(=O)(=O)N1CCC(n2cc(-c3noc(=O)[nH]3)nn2)CC1	10 (≈ 31.8 µM)	15 (≈ 47.7 µM)	20 (≈ 63.6 µM)	25 (≈ 79.5 µM)	27.5 (≈ 87.5 µM)				
O=c1[nH]c(-c2cn(C3CCNCC3)nn2)no1	15 (≈ 63.5 µM)	15 (≈ 63.5 µM)	27.5 (≈ 116 µM)	25 (≈ 106 µM)			inactive		
CC(C)(C)OC(=O)N1CCC(n2cc(C(N)=O)nn2)CC1	25 (≈ 84.6 µM)	27 (≈ 91.4 µM)	50 (≈ 169 µM)	55 (≈ 186 µM)	45 (≈ 152 µM)				
CCCC(=O)N1CCC(n2cc(-c3noc(=O)[nH]3)nn2)CC1			90 (≈ 294 µM)	95 (≈ 310 µM)	85 (≈ 277 µM)			inactive	inactive
CCN1CCC(n2cc(-c3noc(=O)[nH]3)nn2)CC1	19 (≈ 71.9 µM)	19 (≈ 71.9 µM)	37 (≈ 140 µM)	39 (≈ 148 µM)	39 (≈ 148 µM)				
Clc1ccc(COC(Cn2ccnc2)c2ccc(Cl)cc2Cl)c(Cl)c1 (stereo not given) [MICONAZOLE]	12.5 (≈ 30 µM)	12.5 (≈ 30 µM)	25 (≈ 60.1 µM)	25 (≈ 60.1 µM)	25 (≈ 60.1 µM)				
CC(C)(C)OC(=O)N1CCC(n2cc(-c3noc(=O)[nH]3)nn2)CC1	20 (≈ 59.5 µM)	15 (≈ 44.6 µM)	30 (≈ 89.2 µM)	25 (≈ 74.3 µM)			inactive		
CC(=O)N1CCC(n2cc(-c3noc(=O)[nH]3)nn2)CC1	31 (≈ 111 µM)	31 (≈ 111 µM)	60 (≈ 216 µM)	61 (≈ 219 µM)	65 (≈ 234 µM)				

From ChEMBL document CHEMBL1136980, “Synthesis of novel 3-(1-(1-substituted piperidin-4-yl)-1H-1,2,3-triazol-4-yl)-1,2,4-oxadiazol-5(4H)-one as antifungal agents” (2009)
